Measured values: ChEMBL document CHEMBL4359872, “Identification of potent triazolylpyridine nicotinamide phosphoribosyltransferase (NAMPT) inhibitors bearing a 1,2,3-triazole tail group” (Eur J Med Chem, 2019)
Values after ≈ are worked out from the molar mass of the structure shown. Values belong to the compound of their own block, whether it stands above or below them. Active and inactive are the calls of the source. The calls are words filed in the database; no cut-off is given here.

Tests used:
[1] = Drug metabolism in Wistar Han rat liver microsomes assessed as pyridine N-oxidation at 50 uM measured after 60 mins […] by LC-ESI/MS analysis; format: ADME, Microsome; conditions: 1 h
[2] = Drug metabolism in Wistar Han rat liver microsomes assessed as oxidative N-dealkylation at 50 uM measured after 60 mins […] by LC-ESI/MS analysis; format: ADME, Microsome; conditions: 1 h
[3] = Drug metabolism in human liver microsomes assessed as oxidative N-dealkylation at 50 uM measured after 60 mins […] by LC-ESI/MS analysis; format: ADME, Microsome; conditions: 1 h
[4] = Kinetic aqueous solubility of the compound in 80:20 PBS/acetonitrile solution at 200 uM by HTS assay; format: physicochemical; conditions: buffer
TK6 [5] = assay: Genotoxicity in human TK6 cells assessed as induction of DNA damage up to 1000 uM by GreenScreen assay; format: toxicity, cell-based
[6] = Drug metabolism in Wistar Han rat liver microsomes assessed as aliphatic hydroxylation of paraffin linker at 50 uM measured after 60 mins […] by LC-ESI/MS analysis; format: ADME, Microsome; conditions: 1 h
TK6 [7] = assay: Genotoxicity in human TK6 cells in presence of S9 fraction by GreenScreen assay; format: toxicity, cell-based
[8] = Thermodynamic solubility of compound in water after 24 hrs by LC-UV based shake flask method; format: physicochemical; conditions: buffer
How it was run: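 Thermodynamic water solubility measured by saturation shake flask, with the concentration of the saturated solution reported.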

[9] = Drug metabolism in human liver microsomes assessed as pyridine N-oxidation at 50 uM measured after 60 mins […] by LC-ESI/MS analysis; format: ADME, Microsome; conditions: 1 h
Lymphocyte [10] = assay: Genotoxicity in human primary lymphocytes assessed as induction of DNA damage up to 1000 uM by GreenScreen assay; format: toxicity, cell-based
Lymphocyte [11] = assay: Genotoxicity in human primary lymphocytes in presence of S9 fraction by GreenScreen assay; format: toxicity, cell-based
[12] = Drug metabolism in human liver microsomes assessed as aliphatic hydroxylation of paraffin linker at 50 uM measured after 60 mins […] by LC-ESI/MS analysis; format: ADME, Microsome; conditions: 1 h
[13] = Cytotoxicity against human SH-SY5Y cells assessed as cell viability at 1 uM measured after 48 hrs by MTT assay relative to control; format: cell-based; conditions: read-out: Activity
[14] = molecular target: Nicotinamide phosphoribosyltransferase (Mus musculus, UniProt Q99KQ4); assay: Inhibition of recombinant mouse wild-type NAMPT expressed in bacterial expression system using PRPP as substrate in presence of mouse NMNAT-3 measured for 1 hr by fluorescence assay
Sequence of Nicotinamide phosphoribosyltransferase (Q99KQ4 whole entry): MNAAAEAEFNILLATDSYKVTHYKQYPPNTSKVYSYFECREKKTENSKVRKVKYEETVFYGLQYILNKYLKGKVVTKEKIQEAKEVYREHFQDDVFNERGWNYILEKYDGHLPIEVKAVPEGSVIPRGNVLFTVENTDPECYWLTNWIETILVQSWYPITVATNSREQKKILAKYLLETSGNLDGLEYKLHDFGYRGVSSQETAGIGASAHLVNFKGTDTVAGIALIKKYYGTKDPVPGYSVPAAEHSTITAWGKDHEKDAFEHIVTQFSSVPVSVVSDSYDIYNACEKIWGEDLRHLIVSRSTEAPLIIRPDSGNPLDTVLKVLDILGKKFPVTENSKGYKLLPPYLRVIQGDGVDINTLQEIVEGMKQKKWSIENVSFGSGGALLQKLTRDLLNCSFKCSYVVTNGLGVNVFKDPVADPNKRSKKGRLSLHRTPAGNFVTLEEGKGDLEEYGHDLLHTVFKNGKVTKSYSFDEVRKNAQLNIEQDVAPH
How it was run: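 In vitro NAMPT enzymatic assay run as concentration-response curves, with IC50 derived from the curves. Mean ± SD of three independent experiments (n = 6).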

SH-SY5Y [15] = assay: Cytotoxicity against human SH-SY5Y cells measured after 48 hrs by MTT assay; format: cell-based
[16] = Kinetic aqueous solubility of the compound in 80:20 PBS/acetonitrile solution at 200 to 500 uM by HTS assay; format: physicochemical; conditions: read-out: Kinetic_solubility
SH-SY5Y [17] = assay: Cytotoxicity against human SH-SY5Y cells assessed as cell viability at 10 uM measured after 48 hrs by MTT assay relative to control; format: functional; conditions: read-out: Activity
[18] = molecular target: Nicotinamide phosphoribosyltransferase (Homo sapiens) (UniProt P43490); assay: Inhibition of NAMPT in human SH-SY5Y cells assessed as reduction in NAD levels at 100 nM measured after 16 hrs by diaphorase and resazurin dye based fluorescence assay relative to control; format: cell-based
Sequence of Nicotinamide phosphoribosyltransferase (Homo sapiens) (P43490 whole entry, looked up): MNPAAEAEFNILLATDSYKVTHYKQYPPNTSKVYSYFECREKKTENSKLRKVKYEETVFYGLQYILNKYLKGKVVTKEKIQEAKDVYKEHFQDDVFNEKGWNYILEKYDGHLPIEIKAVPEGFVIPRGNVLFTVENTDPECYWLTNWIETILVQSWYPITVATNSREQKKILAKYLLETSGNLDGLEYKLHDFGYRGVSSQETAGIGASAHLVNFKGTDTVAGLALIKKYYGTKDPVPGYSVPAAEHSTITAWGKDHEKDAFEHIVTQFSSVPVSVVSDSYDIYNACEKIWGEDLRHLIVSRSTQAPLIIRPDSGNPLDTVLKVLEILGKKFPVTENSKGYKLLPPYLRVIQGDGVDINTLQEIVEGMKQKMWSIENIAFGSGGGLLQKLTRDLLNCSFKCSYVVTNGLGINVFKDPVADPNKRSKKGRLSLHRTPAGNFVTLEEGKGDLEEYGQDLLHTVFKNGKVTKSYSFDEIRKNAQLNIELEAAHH
How it was run: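 SH-SY5Y cells treated at 100 nM for 16 h, then NAD level reduction measured as % of control. Mean ± SD of two independent experiments (n = 6).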

[19] = Selectivity ratio of EC50 for cytotoxicity against human SH-SY5Y cells to IC50 for recombinant mouse wild-type NAMPT expressed in bacterial expression system; format: cell-based
[20] = Permeability across apical side to basolateral side in human Caco2 cells at 30 uM after 4 hrs by HPLC analysis; format: ADME, cell-based; conditions: caco-2, 4 h
How it was run: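 Caco-2 monolayer used to measure apical-to-basal transfer, reported as % permeability and Papp. Terbutaline served as the positive control; n = 3.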

Drug metabolism [1]: Metabolite_Detected
Drug metabolism [2]: Metabolite_Detected
Drug metabolism [3]: Metabolite_Detected
Kinetic_solubility [4]: Soluble
Drug metabolism [6]: Metabolite_Detected
Therm_solubility [8]: Soluble
Drug metabolism [9]: Metabolite_Detected
Drug metabolism [12]: Metabolite_Detected
Structure (SMILES): O=C(NCCCCCCCn1cc(-c2cccnc2)nn1)c1ccccc1-c1ccccc1
Activity (TK6 [5]): Non-Toxic
MTC (TK6 [7]): 125 µM
Activity (Lymphocyte [10]): Non-Toxic
LEC (Lymphocyte [11]): 125 µM

IC50 [14]: > 500 nM
Structure (SMILES): O=C(O)c1cccc(-c2ccccc2C(=O)NCCCCCCCn2cc(-c3cccnc3)nn2)c1
viability at 48 h, 1 µM [13]: 78.4%
EC50 (SH-SY5Y [15]): > 500 nM

The remaining lines, values behind:

Structure (SMILES): O=C(NCCCCCCCn1cc(-c2cccnc2)nn1)c1ccccc1-n1cc(CN(CCO)CCO)nn1
viability at 48 h, 1 µM [13]: 37.8%
IC50 [14]: 73.8 nM
EC50 (SH-SY5Y [15]): > 500 nM
solubility kinetic [16]: 200 to 500 µM (≈ 110 to 274 µg/mL)

Structure (SMILES): O=C(NCCCCCCCn1cc(-c2cccnc2)nn1)c1ccccc1-n1cc(CN2CCCC2)nn1
viability at 48 h, 1 µM [13]: 88.9%
IC50 [14]: 25.4 nM
EC50 (SH-SY5Y [15]): > 10000 nM
solubility kinetic [16]: 200 to 500 µM (≈ 103 to 257 µg/mL)
viability at 10 µM (SH-SY5Y [17]): 61.9%

Structure (SMILES): CN1CCN(Cc2cn(-c3ccccc3C(=O)NCCCCCCCn3cc(-c4cccnc4)nn3)nn2)CC1
inhibition [18]: inactive
viability at 48 h, 1 µM [13]: 87.7%
Selectivity ratio [19]: 200
permeability [20]: < 1%
IC50 [14]: 13.6 nM
EC50 (SH-SY5Y [15]): > 10000 nM
solubility kinetic [16]: 200 to 500 µM (≈ 109 to 271 µg/mL)
